Results published in PubChem BioAssay AID624204 (Sanford-Burnham Center for Chemical Genomics, 2012).
Among all 360,000 compounds or so, about 770 (0.21%) were called active.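 The calls were made as follows: active = inhibition at least 30% at 10 µM, raw YFP signal under a set limit, fluorescence ratio 0.5 to 1.5; inactive = the rest.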 For the sample, actives were picked, then their nearest neighbours and some compounds at random.

Biological target: Sentrin-specific protease 1 (Homo sapiens) (UniProt Q9P0U3)
Sequence (Q9P0U3 419-644 limits assumed): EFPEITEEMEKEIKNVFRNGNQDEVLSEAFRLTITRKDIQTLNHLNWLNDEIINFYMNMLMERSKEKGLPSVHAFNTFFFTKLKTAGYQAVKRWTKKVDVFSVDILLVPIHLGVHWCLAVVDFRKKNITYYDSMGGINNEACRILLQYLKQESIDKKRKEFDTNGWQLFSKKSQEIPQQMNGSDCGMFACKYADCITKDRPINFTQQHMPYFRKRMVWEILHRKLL
Test: human SENP1 catalytic domain inhibitors, primary screen, biochemical, FRET, uHTS (AID 624204);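 also: 0% = enzyme with DMSO and 100% = no enzyme wells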
Settings: recombinant SENP1 catalytic domain, CyPet-SUMO1-YPet FRET cleavage; at 10 µM; hits give high values
How it was run: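 Test system: human SENP1 catalytic domain; medium: Tris pH 8 buffer plus EDTA, NaCl, BME, BSA, NP40, catalase; incubation: 50 min reaction at room temperature; technique: FRET, CFP and YFP emission; controls: no-enzyme low control and enzyme-plus-DMSO high control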

Structure (SMILES) | inhibition
CCOc1ccc(NS(=O)(=O)c2ccc(C(=O)NCC(c3ccccc3OC)N3CCCC3)cc2)cc1 (stereo not drawn) | -1.55% (inactive)
COc1ccc(C(=O)C[n+]2ccc(N)c(C)c2C)cc1 | 1.97% (inactive)
O=C(NCCC1CCCCN1S(=O)(=O)c1cccs1)C(=O)Nc1ccc(F)cc1F (stereo not drawn) | 0.809% (inactive)
COc1cccc(CNC(=O)C2CCCN(S(=O)(=O)N3CC(C)CC(C)C3)C2)c1 (stereo not drawn) | -0.397% (inactive)
CNS(=O)(=O)c1cccc(C(=O)OCCCC(=O)c2ccccc2)c1 | 0.585% (inactive)
COc1ccc(N2CCC(N3CCN(C)C(CCO)C3)CC2)cc1 (stereo not drawn) | -1.06% (inactive)
Cc1ccc2c(c1)nnc1nnc(SCC(=O)O)n12 | 73% (active)
CCCC1OC23CCCCC2C(C#N)(C#N)C1(C#N)C(=N)O3 (stereo not drawn) | -28.3% (inactive)
CNC(=S)N/N=C/c1ccc(N2CCOCC2)s1 | -70.3% (inactive)
CNc1nccc(-c2ccc(Cl)cc2)c1C#N | -1.17% (inactive)
CCN(CC)S(=O)(=O)c1ccc2c3c(cccc13)C(=O)S2 | -5.16% (inactive)
CC(C)OC(=O)CC(=O)CC(O)c1cccc([N+](=O)[O-])c1 (stereo not drawn) | 1.31% (inactive)
COc1ccccc1-c1noc(CSc2nc(C)cc(=O)[nH]2)n1 | 0.334% (inactive)
Cc1ccc(-c2c(N)nc3ncccn23)cc1 | -17.5% (inactive)
O=C(CN1CCN(S(=O)(=O)c2ccc(Br)cc2)CC1)Nc1ccccc1C(=O)c1ccccc1 | 0.864% (inactive)
CC(=O)NC1(c2cccc(F)c2)CCN(CC(=O)NC(C)C)CC1 | -0.563% (inactive)
COC(=O)c1c(NC(=O)CN2C(=O)NC(CCc3ccccc3)C2=O)sc2c1CCCCC2 (stereo not drawn) | -3.88% (inactive)
O=C(COC(=O)/C=C/c1ccc(Br)o1)Nc1cccc(S(=O)(=O)N2CCOCC2)c1 | -7.92% (inactive)
COc1cccc(COC(=O)C2CCN(S(=O)(=O)c3cccs3)CC2)c1OC | -0.283% (inactive)
COC(=O)c1ccc(NC(=O)CSc2nncn2-c2cccnc2)cc1 | -5.21% (inactive)
O=C(Nc1cccc(OCC(=O)N2CCOCC2)c1)C1CCCCC1 | -0.72% (inactive)
Cc1ccc2c(c1)N(C(=O)CCC(=O)N1CCc3ccccc3C1)CCO2 | 1.45% (inactive)
Cc1nn(-c2ccccc2)c(CC(C)(C)C(=O)O)c1C(=O)O | 1.05% (inactive)
COC(CNC(=O)Cn1ncc2ccsc2c1=O)OC | 2.87% (inactive)
CCOc1ccc(OCC(=O)OC(C)C(=O)NC2CCCCC2C)cc1 (stereo not drawn) | 0.477% (inactive)
CCOC(=O)C1CCN(C(=O)CN2C(=O)c3cccnc3Oc3ccc(C)cc32)CC1 | 0.924% (inactive)
CSc1ccc(CN2C(=O)NC3(CCCCCC3)C2=O)cc1 | 1.11% (inactive)
COc1ccc(N2CCN(C(=O)c3ccc(N4CCCCS4(=O)=O)cc3)CC2)cc1 | -2.08% (inactive)
